Measured values from BindingDB's records for doi:10.1021/acs.jmedchem.5b01961 (Catabasis Pharmaceuticals, 2016).

Molecular target: T1, Sterol regulatory element-binding protein 2 (Homo sapiens, UniProt Q12772)
T1 sequence (Q12772 whole entry): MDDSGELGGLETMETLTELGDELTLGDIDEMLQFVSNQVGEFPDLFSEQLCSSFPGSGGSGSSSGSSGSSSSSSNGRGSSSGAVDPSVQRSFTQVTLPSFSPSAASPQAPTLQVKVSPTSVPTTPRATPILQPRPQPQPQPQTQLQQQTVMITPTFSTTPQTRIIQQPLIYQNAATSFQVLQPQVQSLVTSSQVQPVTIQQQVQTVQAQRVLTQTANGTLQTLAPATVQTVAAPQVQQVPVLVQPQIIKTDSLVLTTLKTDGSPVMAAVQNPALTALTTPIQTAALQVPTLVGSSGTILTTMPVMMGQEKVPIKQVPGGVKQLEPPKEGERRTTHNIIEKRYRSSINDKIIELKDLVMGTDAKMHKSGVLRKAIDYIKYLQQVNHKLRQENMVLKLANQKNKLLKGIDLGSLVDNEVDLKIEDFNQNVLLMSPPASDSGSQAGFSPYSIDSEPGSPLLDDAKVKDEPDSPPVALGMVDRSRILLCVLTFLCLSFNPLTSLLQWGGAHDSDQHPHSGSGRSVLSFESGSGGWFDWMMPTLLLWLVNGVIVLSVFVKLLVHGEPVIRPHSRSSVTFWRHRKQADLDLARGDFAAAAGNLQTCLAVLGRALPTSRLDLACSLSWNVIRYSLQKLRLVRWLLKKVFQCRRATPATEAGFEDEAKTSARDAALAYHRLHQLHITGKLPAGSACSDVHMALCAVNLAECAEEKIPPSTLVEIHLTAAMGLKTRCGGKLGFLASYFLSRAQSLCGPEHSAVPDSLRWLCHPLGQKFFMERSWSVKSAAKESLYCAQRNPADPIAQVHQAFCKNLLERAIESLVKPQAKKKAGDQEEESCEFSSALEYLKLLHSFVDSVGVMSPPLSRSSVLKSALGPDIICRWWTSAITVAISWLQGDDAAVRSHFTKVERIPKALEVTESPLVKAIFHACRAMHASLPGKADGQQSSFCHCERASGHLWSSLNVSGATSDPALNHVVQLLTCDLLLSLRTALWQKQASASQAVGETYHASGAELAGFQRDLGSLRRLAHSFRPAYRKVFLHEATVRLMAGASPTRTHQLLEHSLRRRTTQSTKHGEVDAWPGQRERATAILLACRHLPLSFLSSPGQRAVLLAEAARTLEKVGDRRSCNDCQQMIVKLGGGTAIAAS
Experiment: Inhibition of SREBP2 in human HepG2 cells assessed as reduction of PCSK9 secretion after 16 hrs by ELISA
How it was run: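 HepG2 cells treated with compound; secreted PCSK9 in culture supernatants measured with a human-specific PCSK9 ELISA.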

CC/C=C\C/C=C\C/C=C\C/C=C\C/C=C\CCCC(=O)NCCNC(=O)c1cccnc1
IC50: 17 µM
